Values after ≈ are worked out from the molar mass of the structure shown. Active and inactive are the calls of the source. The rule behind the calls is not given here.
Assays:
Klebsiella pneumoniae [1] = assay: Bactericidal activity against Klebsiella pneumoniae ATCC 43816 after 24 hrs; format: functional; settings: ATCC 43816, 24 h, read-out: MBC99.9
Outline: (§1)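 MBC determined by a standard MBC protocol alongside the MIC, with values in µg/mL. Gentamycin sulfate and ampicillin were the references.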

Klebsiella pneumoniae [2] = assay: Antibacterial activity against Klebsiella pneumoniae ATCC 43816 assessed as growth inhibition at 100 ug/ml after 24 hrs by agar well diffusion method; format: functional; settings: ATCC 43816, 24 h, read-out: IZ
Outline: (§2)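 Agar well diffusion. Compounds were tested at 10, 20, 100, 200 and 300 µg/mL, and the zone of inhibition was measured in mm. Gentamycin sulfate was the reference drug.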

[3] = n-Octanol-phosphate buffer partition coefficient, log P of the compound at pH 7.4 after 30 mins by shake flask method; format: physicochemical
Outline: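 Shake-flask partition between n-octanol and 50 mM phosphate buffer, pH 7.4. P calculated and expressed as logP.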

[4] = Anticancer activity against human DU145 cells assessed as cell viability after 48 hrs by MTT assay; format: functional, cell-based; settings: DU-145, 48 h
Outline: (§3)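 MTT cytotoxicity assay in human DU-145 prostate, MCF-7 breast and HeLa cervical cancer cell lines. Doxorubicin was the reference drug.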

HeLa [5] = assay: Induction of apoptosis in human HeLa cell assessed as nuclear condensation after 24 hrs by Hoechst 33258 staining based fluorescence microscopic analysis; format: functional
Outline: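 HeLa cells treated at 10 µM for 24 h, washed with PBS, then stained with Hoechst 33258 ([…]) for 20 min. Chromatin condensation imaged by fluorescence microscopy with a DAPI filter.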

Proteus vulgaris [6] = assay: Bactericidal activity against Proteus vulgaris ATCC 13315 after 24 hrs; format: functional; settings: ATCC 13315, 24 h, read-out: MBC99.9; outline: as §1
Escherichia coli [7] = assay: Bactericidal activity against Escherichia coli ATCC 8739 after 24 hrs; format: functional; settings: ATCC 8739, 24 h, read-out: MBC99.9; outline: as §1
HeLa [8] = assay: Anticancer activity against human HeLa cells assessed as cell viability at 10 uM after 48 hrs by MTT assay; format: functional, cell-based
Bacillus cereus [9] = assay: Bactericidal activity against Bacillus cereus ATCC 14579 after 24 hrs; format: functional; settings: ATCC 14579, 24 h, read-out: MBC99.9; outline: as §1
Proteus vulgaris [10] = assay: Antibacterial activity against Proteus vulgaris ATCC 13315 after 24 hrs by microtiter plate method; format: functional; settings: ATCC 13315, 24 h
Outline: (§4)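 Test concentrations reported in µg/mL. Gentamycin sulfate and ampicillin were the reference drugs.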

HeLa [11] = assay: Anticancer activity against human HeLa cells assessed as cell viability after 48 hrs by MTT assay; format: functional, cell-based; outline: as §3
Bacillus cereus [12] = assay: Antibacterial activity against Bacillus cereus ATCC 14579 assessed as growth inhibition at 100 ug/ml after 24 hrs by agar well diffusion method; format: functional; outline: as §2
Escherichia coli [13] = assay: Antibacterial activity against Escherichia coli ATCC 8739 assessed as growth inhibition at 100 ug/ml after 24 hrs by agar well diffusion method; format: functional; settings: ATCC 8739, 24 h, read-out: IZ; outline: as §2
Klebsiella pneumoniae [14] = assay: Antibacterial activity against Klebsiella pneumoniae ATCC 43816 after 24 hrs by microtiter plate method; format: functional; settings: ATCC 43816, 24 h; outline: as §4
Bacillus cereus [15] = assay: Antibacterial activity against Bacillus cereus ATCC 14579 after 24 hrs by microtiter plate method; format: functional; settings: ATCC 14579, 24 h; outline: as §4
Bacillus spizizenii [16] = assay: Antibacterial activity against Bacillus subtilis ATCC 6633 assessed as growth inhibition at 100 ug/ml after 24 hrs by agar well diffusion method; format: functional, organism-based; outline: as §2
Bacillus spizizenii [17] = assay: Antibacterial activity against Bacillus subtilis ATCC 6633 after 24 hrs by microtiter plate method; format: functional; settings: ATCC 6633, 24 h; outline: as §4
Staphylococcus aureus [18] = assay: Antibacterial activity against methicillin-resistant Staphylococcus aureus NCTC 13616 assessed as growth inhibition at 100 ug/ml after 24 hrs by agar well diffusion method; format: functional, organism-based
Outline: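 Agar well diffusion assay with compounds applied to wells at several concentrations, including the 100 level reported here. The zone of inhibition was measured in mm. Gentamycin sulfate was the standard drug.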

Staphylococcus aureus [19] = assay: Antibacterial activity against methicillin-resistant Staphylococcus aureus NCTC 13616 after 24 hrs by microtiter plate method; format: functional; settings: NCTC 13616, 24 h
Bacillus spizizenii [20] = assay: Bactericidal activity against Bacillus subtilis ATCC 6633 after 24 hrs; format: functional; settings: ATCC 6633, 24 h, read-out: MBC99.9; outline: as §1
Staphylococcus aureus [21] = assay: Bactericidal activity against methicillin-resistant Staphylococcus aureus NCTC 13616 after 24 hrs; format: functional; settings: NCTC 13616, 24 h, read-out: MBC99.9
Outline: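 MBC determined by a standard MBC protocol run alongside the MIC determination. Gentamycin sulfate and ampicillin served as reference drugs.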

Cytochrome P450 2A6 = target: T1, Cytochrome P450 2A6 (Homo sapiens, UniProt P11509); assay: Inhibition of human microsomal CYP2A6; format: ADME
T1 sequence (P11509 whole entry): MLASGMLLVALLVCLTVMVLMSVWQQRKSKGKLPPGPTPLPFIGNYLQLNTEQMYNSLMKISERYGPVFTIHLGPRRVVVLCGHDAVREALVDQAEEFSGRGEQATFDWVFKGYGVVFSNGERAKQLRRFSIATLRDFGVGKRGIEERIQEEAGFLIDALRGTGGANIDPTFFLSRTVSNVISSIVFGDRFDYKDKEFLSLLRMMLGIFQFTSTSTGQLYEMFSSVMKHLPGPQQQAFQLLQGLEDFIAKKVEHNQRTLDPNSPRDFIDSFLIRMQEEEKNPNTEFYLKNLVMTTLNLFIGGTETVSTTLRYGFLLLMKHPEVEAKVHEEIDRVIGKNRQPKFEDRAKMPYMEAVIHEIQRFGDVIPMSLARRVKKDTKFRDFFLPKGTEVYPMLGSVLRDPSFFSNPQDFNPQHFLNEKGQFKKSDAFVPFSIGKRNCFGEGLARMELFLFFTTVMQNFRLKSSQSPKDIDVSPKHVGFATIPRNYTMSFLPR

Escherichia coli [22] = assay: Antibacterial activity against Escherichia coli ATCC 8739 after 24 hrs by microtiter plate method; format: functional; settings: ATCC 8739, 24 h; outline: as §4
MCF7 = assay: Anticancer activity against human MCF7 cells assessed as cell viability after 48 hrs by MTT assay; format: functional, cell-based; settings: MCF7, 48 h; outline: as §3
Proteus vulgaris [23] = assay: Antibacterial activity against Proteus vulgaris ATCC 13315 assessed as growth inhibition at 100 ug/ml after 24 hrs by agar well diffusion method; format: functional; settings: ATCC 13315, 24 h, read-out: IZ; outline: as §2

For Cc1ccc(-c2nn(-c3nc(-c4cc5cc(Cl)cc(Cl)c5oc4=O)cs3)cc2C=O)cc1, the MBC (Klebsiella pneumoniae [1]) was 150 µg/mL (≈ 311 µM), the zone of inhibition at 100 µg/mL (Klebsiella pneumoniae [2]) was 20 mm and the logD at 0.5 h [3] was 3.6. For the same compound, the IC50 [4] was 14.7 µM, the Activity (HeLa [5]) was “Active” and the MBC (Proteus vulgaris [6]) was 210 µg/mL (≈ 435 µM). For the same compound, the MBC (Escherichia coli [7]) was 150 µg/mL (≈ 311 µM), the “growth inhibition (GI)” value (HeLa [8]) was “Active” and the MBC (Bacillus cereus [9]) was 150 µg/mL (≈ 311 µM). The MIC (Proteus vulgaris [10]) was 105 µg/mL (≈ 218 µM), the IC50 (HeLa [11]) was 5.75 µM and the “growth inhibition (GI)” value (Bacillus cereus [12]) was “Active”. The zone of inhibition at 100 µg/mL (Escherichia coli [13]) was 18 mm, the MIC (Klebsiella pneumoniae [14]) was 101 µg/mL (≈ 209 µM) and the MIC (Bacillus cereus [15]) was 100 µg/mL (≈ 208 µM). The “growth inhibition (GI)” value (Bacillus spizizenii [16]) was “Active”, the MIC (Bacillus spizizenii [17]) was 98.2 µg/mL (≈ 204 µM) and the “growth inhibition (GI)” value (Staphylococcus aureus [18]) was “Active”. It also gave an MIC (Staphylococcus aureus [19]) of 116 µg/mL (≈ 240 µM), an MBC (Bacillus spizizenii [20]) of 145 µg/mL (≈ 301 µM) and an MBC (Staphylococcus aureus [21]) of 230 µg/mL (≈ 477 µM). It also gave a Ki (Cytochrome P450 2A6) of 0.00257 µM, an MIC (Escherichia coli [22]) of 101 µg/mL (≈ 210 µM) and an IC50 (MCF7) of 14.6 µM. For the same compound, the zone of inhibition at 100 µg/mL (Proteus vulgaris [23]) was 18 mm.
Cc1ccc(-c2nn(-c3nc(-c4cc5cc(Br)cc(Br)c5oc4=O)cs3)cc2C=O)cc1 gave an MBC (Klebsiella pneumoniae [1]) of 115 µg/mL (≈ 201 µM), a zone of inhibition at 100 µg/mL (Klebsiella pneumoniae [2]) of 24 mm and a logD at 0.5 h [3] of 3.34. For the same compound, the IC50 [4] was 10.8 µM, the Activity (HeLa [5]) was “Active” and the MBC (Proteus vulgaris [6]) was 150 µg/mL (≈ 263 µM). It also gave an MBC (Escherichia coli [7]) of 130 µg/mL (≈ 228 µM), an MBC (Bacillus cereus [9]) of 110 µg/mL (≈ 193 µM) and an MIC (Proteus vulgaris [10]) of 101 µg/mL (≈ 176 µM). The IC50 (HeLa [11]) was 6.25 µM, the “growth inhibition (GI)” value (Bacillus cereus [12]) was “Active” and the zone of inhibition at 100 µg/mL (Escherichia coli [13]) was 22 mm. The MIC (Klebsiella pneumoniae [14]) was 79.1 µg/mL (≈ 138 µM), the MIC (Bacillus cereus [15]) was 72.8 µg/mL (≈ 127 µM) and the “growth inhibition (GI)” value (Bacillus spizizenii [16]) was “Active”. For the same compound, the MIC (Bacillus spizizenii [17]) was 92.4 µg/mL (≈ 162 µM), the “growth inhibition (GI)” value (Staphylococcus aureus [18]) was “Active” and the MIC (Staphylococcus aureus [19]) was 106 µg/mL (≈ 185 µM). The MBC (Bacillus spizizenii [20]) was 150 µg/mL (≈ 263 µM), the MBC (Staphylococcus aureus [21]) was 175 µg/mL (≈ 306 µM) and the Ki (Cytochrome P450 2A6) was 0.00173 µM. The MIC (Escherichia coli [22]) was 86.5 µg/mL (≈ 151 µM), the IC50 (MCF7) was 24.5 µM and the zone of inhibition at 100 µg/mL (Proteus vulgaris [23]) was 20 mm.

Reference: ChEMBL document CHEMBL3739273, “Synthesis, biological activity evaluation and molecular docking studies of novel coumarin substituted thiazolyl-3-aryl-pyrazole-4-carbaldehydes” (Bioorg Med Chem Lett, 2015)
